Measured values pooled from the literature.
EGFR G719C: Epidermal growth factor receptor (EGFR, Homo sapiens, UniProt P00533, G719C)
EGFR L858R: Epidermal growth factor receptor (EGFR, Homo sapiens, UniProt P00533, L858R)
EGFR del747-750/T751S: Epidermal growth factor receptor (EGFR, Homo sapiens, UniProt P00533, del747-750/T751S)
EGFR del747-752/P753S: Epidermal growth factor receptor (EGFR, Homo sapiens, UniProt P00533, del747-752/P753S)
EGFR del752-759: Epidermal growth factor receptor (EGFR, Homo sapiens, UniProt P00533, del752-759)
EGFR G719S: Epidermal growth factor receptor (EGFR, Homo sapiens, UniProt P00533, G719S)
EGFR L861Q: Epidermal growth factor receptor (EGFR, Homo sapiens, UniProt P00533, L861Q)
EGFR T790M: Epidermal growth factor receptor (EGFR, Homo sapiens, UniProt P00533, T790M)

SMILES | target | effect on | technique | tested at | remaining binding [%]
CNCc1ccccc1-c1csc([C@H](C)Nc2nc(C)nc3cc(OC)c(OC)cc23)c1 | EGFR G719C | cell-free assay | competition with immobilised ligand | 1 µM | 85
O=C(NCC1CCOCC1)c1n[nH]cc1NC(=O)c1c(F)cccc1F | EGFR L858R | binding | competition with immobilised ligand | 1 µM | 89
CCS(=O)(=O)c1cc2cc(C[C@@](O)(CC(C)(C)c3ccc(F)cc3C(N)=O)C(F)(F)F)[nH]c2cn1 | EGFR del747-750/T751S | cell-free assay | competition with immobilised ligand | 1 µM | 93
O=C(c1ccc(Nc2nccc(-c3cc4ccccc4s3)n2)cc1)N1CCC(N2CCCC2)CC1 | EGFR del747-752/P753S | binding | competition with immobilised ligand | 1 µM | 90
CC1CCCN1c1nccc(-c2cnn3ncccc23)n1 (stereo not drawn) | EGFR L858R | binding | – | 1 µM | 100
CN1CCN(c2ccc(Nc3nccc(-c4ccccc4)n3)cc2C(F)(F)F)CC1 | EGFR del752-759 | binding | – | 10 µM | 100
CNC(=O)Nc1ccc2c(c1)[C@@]1(CC2)OC(=O)N(CC(=O)N(Cc2ccc(F)cc2)[C@@H](C)C(F)(F)F)C1=O | Epidermal growth factor receptor (EGFR, Homo sapiens, UniProt P00533, A750P/del747-749) | cell-free assay | competition with immobilised ligand | 1 µM | 96
CN(C)c1nccc(-c2cnc3ncccn23)n1 | EGFR G719C | binding | – | 1 µM | 100
O=C(NCCCN1CCOCC1)c1ccc(Nc2ncc(Cl)c(-c3ccc(Cl)s3)n2)cc1 | EGFR G719S | binding | competition with immobilised ligand | 1 µM | 100
CN1CCN(c2ccc(Nc3nccc(-c4cccc([N+](=O)[O-])c4)n3)cc2C(F)(F)F)CC1 | EGFR G719S | binding | – | 10 µM | 98
COc1cnc(Nc2cccc(S(N)(=O)=O)c2)nc1N1CCN(c2ccccc2)CC1 | EGFR L861Q | binding | competition with immobilised ligand | 1 µM | 100
CCC(=N\O)/C(C)=C/c1ccc(F)cc1 | EGFR L858R | cell-free assay | competition with immobilised ligand | 1 µM | 65
CNC(=O)[C@@H]1CC[C@@H](n2c(-c3ccc4cnccc4c3)nc3ccc(C(=O)NCc4cccc(C(N)=O)c4)cc32)C1 | EGFR L861Q | binding | competition with immobilised ligand | 1 µM | 100
c1cncc(-c2cccc(Nc3nccc(NC4CCCCC4)n3)c2)c1 | EGFR del752-759 | binding | competition with immobilised ligand | 10 µM | 69
Nc1ncc2c(n1)-c1c([nH]c3ccc(C#CC4CC4)cc13)CCCC2 | EGFR del752-759 | binding | competition with immobilised ligand | 1 µM | 100
CN(c1nccc(-c2cnn3ncccc23)n1)C1CC1 | EGFR T790M | binding | – | 1 µM | 100
CCN1CCN(Cc2ccc(C(=O)Nc3ccc(C)c(Oc4ccc5c(c4)CC(=O)N5)c3)cc2C(F)(F)F)CC1 | EGFR T790M | binding | competition with immobilised ligand | 1 µM | 83

SMILES | target | effect on | technique | tested at | remaining binding [%]
CS(=O)(=O)N1CCCC(NC(=O)[C@H](CCC2CCCCC2)NC(=O)c2ccc(CNc3ncnc4c3nnn4-c3ccccc3)cc2)C1 (stereo partly drawn) | EGFR del747-752/P753S | cell-free assay | competition with immobilised ligand | 0.1 µM | 66
COc1cnc(Nc2cccc(S(N)(=O)=O)c2)nc1N1CCN(c2ccccc2)C(=O)C1 | EGFR G719S | binding | competition with immobilised ligand | 1 µM | 100
O=C(NCCCN1CCOCC1)c1ccc(Nc2nccc(-c3cc4ccccc4s3)n2)cc1 | EGFR G719C | binding | competition with immobilised ligand | 1 µM | 99
O=C(Nc1c[nH]nc1C(=O)NC1CCNCC1)c1cc(F)cc(F)c1 | EGFR G719S | binding | competition with immobilised ligand | 1 µM | 100
N#Cc1ccc(Nc2ccc3[nH]c(=O)[nH]c3c2)c(Cl)c1 | EGFR del752-759 | cell-free assay | competition with immobilised ligand | 1 µM | 100
Cc1cnc(Nc2ccc(C(=O)N3CCC(N4CCCC4)CC3)cc2)nc1-c1cc2ccccc2s1 | EGFR G719S | binding | competition with immobilised ligand | 1 µM | 97
COc1ccnn2ncc(-c3ccnc(N(C)C)n3)c12 | EGFR del752-759 | binding | – | 1 µM | 86
O=C(c1ccc(Nc2ncc(Cl)c(-c3cc4ccccc4s3)n2)cc1)N1CCC(N2CCCC2)CC1 | Epidermal growth factor receptor (EGFR, Homo sapiens, UniProt P00533, del746-750) | binding | competition with immobilised ligand | 1 µM | 79
F[C@@H]1CCN(c2nccc(-c3cnn4ncccc34)n2)C1 | EGFR G719S | binding | – | 1 µM | 100
C[C@H](c1ccc(F)cc1)N(Cc1cccc(C(=O)O)c1)C(=O)c1cnc2ccccc2c1 | EGFR G719S | cell-free assay | competition with immobilised ligand | 1 µM | 100
CN(C)c1ncc(F)c(-c2cnn3ncccc23)n1 | EGFR del752-759 | binding | – | 1 µM | 100
COc1ncc2cc3ccccc3nc2c1C#N | EGFR L858R | cell-free assay | competition with immobilised ligand | 5 µM | 99
CN(C)c1nccc(-c2cnn3ncccc23)n1 | Epidermal growth factor receptor (EGFR, Homo sapiens, UniProt P00533) | binding | – | 1 µM | 100
O=C1NC(c2ccccn2)Sc2ccccc21 (stereo not drawn) | EGFR del747-750/T751S | cell-free assay | competition with immobilised ligand | 1 µM | 68
O=C(c1ccc(Nc2ncc(Cl)c(-c3ccc(Cl)s3)n2)cc1)N1CCC(N2CCCC2)CC1 | EGFR G719C | binding | competition with immobilised ligand | 1 µM | 100
C[C@@H]1CCN(c2nccc(-c3cnn4ncccc34)n2)C1 | EGFR T790M | binding | – | 1 µM | 79
